From paper PMC9486128 (The Journal of Biological Chemistry, 2022)
Residue numbers refer to the chain shown, from its start. Where “and” joins values, the source holds several entries; their conditions need not be identical. Equal entries are not always repeated.

Tests used:
SmHDAC8 WT = molecular target: T1, SmHDAC8 WT (Schistosoma mansoni, UniProt A5H660); test: Steady-state enzyme kinetics of SmHDAC8 with fixed inhibitor concentration; assay type: biochemical; details: for type of inhibition of SmHDAC8: from steady-state kinetics and IC50 at different substrate concentrations
T1 sequence (A5H660 1-440): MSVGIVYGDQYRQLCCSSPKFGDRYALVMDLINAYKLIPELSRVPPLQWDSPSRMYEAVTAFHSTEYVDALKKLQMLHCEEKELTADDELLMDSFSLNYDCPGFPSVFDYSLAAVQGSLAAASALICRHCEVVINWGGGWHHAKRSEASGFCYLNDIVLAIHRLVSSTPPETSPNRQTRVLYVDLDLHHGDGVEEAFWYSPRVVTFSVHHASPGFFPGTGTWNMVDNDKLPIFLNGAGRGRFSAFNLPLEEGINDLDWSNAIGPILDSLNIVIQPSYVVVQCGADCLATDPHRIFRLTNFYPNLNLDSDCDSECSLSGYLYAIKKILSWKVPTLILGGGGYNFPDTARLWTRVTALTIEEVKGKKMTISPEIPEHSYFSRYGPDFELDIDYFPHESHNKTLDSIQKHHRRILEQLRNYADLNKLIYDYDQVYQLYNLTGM
Procedure, shortened: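 SmHDAC8 (0.425 μM) was preincubated 15 min at 25 °C with DMSO, 5 μM or 1 μM test compound. Timed aliquots were quenched with TSA/trypsin. Initial rates came from product versus time via standard curve and were fitted to Michaelis–Menten. Two to four independent experiments were run.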

WT SmHDAC8 = molecular target: T2, WT SmHDAC8 (Schistosoma mansoni, UniProt A5H660); test: Fluorescence emission spectra of WT SmHDAC8 with inhibitors; assay type: binding; details: inhibitor 25 μM, excitation 280 and 298 nm
T2 sequence (A5H660 1-440): T1 sequence (A5H660 1-440)
Procedure, shortened: (§1)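 WT SmHDAC8 or the W198A mutant (made by site-directed mutagenesis and expressed in E. coli) was used at 0.125 μM in 10 mM Tris pH 8.0, 150 mM KCl, 5 mM DTT. Protein was preincubated 15 min at 25 °C with 25 μM test compound, with a DMSO reference and enzyme-free blanks. Emission spectra were recorded after 280 and 298 nm excitation, averaging 4–5 accumulations. Some runs included 2 mM Na/K-tartrate.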

SmHDAC8 [1] = molecular target: T3, SmHDAC8 (Schistosoma mansoni, UniProt A5H660); test: SmHDAC8 enzymatic activity inhibition; assay type: biochemical; details: for enhancement in potency toward SmHDAC8: NF2883 with respect to NF2453, NF2889 with respect to NF2452
T3 sequence (A5H660 1-440): T1 sequence (A5H660 1-440)

SmHDAC8 [2] = molecular target: T3, SmHDAC8; test: Binding to SmHDAC8 by quenching of intrinsic fluorescence
Procedure, shortened: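 Recombinant His6-tagged SmHDAC8 was expressed in E. coli BL21(DE3) and used at 0.125 μM in 50 mM Tris pH 8.0, 150 mM KCl, 100 μM DTT. It was titrated with test compound from 1.6 nM to 125 μM, with 5 min stirred equilibration per addition at 25 °C. Intrinsic fluorescence quenching was read at 340 nm (excitation 280 nm), averaging 4–5 accumulations. Ki came from a quadratic 1:1 binding fit.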

SmHDAC8 W198A mutant = molecular target: T4, SmHDAC8 W198A mutant (Schistosoma mansoni, UniProt A5H660, W198A); test: Fluorescence emission spectra of SmHDAC8 W198A mutant with inhibitors; assay type: binding; details: inhibitor 25 μM, excitation 280 and 298 nm
T4 sequence (A5H660 1-440 W198A): T1 sequence (A5H660 1-440) with W198A
Procedure, shortened: as §1

[3] = system: S. mansoni adult worm pairs; test: Adult worm pairs viability assay; assay type: cell-based, Schistosoma mansoni; details: for reduction of adult worm pairs viability: day 7; for adult worm pairs viability: 24 h
Procedure, shortened: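 Five adult worm pairs per sample were held in complete DMEM. Test compound was added once at 10, 20 or 50 μM, with no medium addition or replacement, against a DMSO vehicle control. Worms were scored 0–3 daily under a stereomicroscope for 7 days. The sample score was the sum of worm scores divided by worm number, expressed as percent relative to DMSO. Three experiments were run.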

hHDAC8 [4] = molecular target: T5, hHDAC8 (Homo sapiens, UniProt Q9BY41); test: Steady-state enzyme kinetics of hHDAC8 with fixed inhibitor concentration; assay type: biochemical; details: for type of inhibition of hHDAC8: from steady-state kinetics
T5 sequence (Q9BY41 1-377): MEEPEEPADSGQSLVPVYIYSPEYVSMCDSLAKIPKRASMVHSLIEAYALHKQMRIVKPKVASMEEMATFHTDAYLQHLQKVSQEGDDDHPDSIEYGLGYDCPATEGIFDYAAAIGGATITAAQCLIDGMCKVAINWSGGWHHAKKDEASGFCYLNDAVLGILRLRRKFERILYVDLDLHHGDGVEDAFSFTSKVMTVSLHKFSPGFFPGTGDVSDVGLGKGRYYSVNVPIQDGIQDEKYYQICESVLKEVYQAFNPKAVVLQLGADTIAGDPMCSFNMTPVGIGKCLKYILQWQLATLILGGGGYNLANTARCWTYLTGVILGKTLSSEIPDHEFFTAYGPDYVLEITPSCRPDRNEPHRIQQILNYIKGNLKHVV
Procedure, shortened: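 Commercial recombinant human HDAC8 from the Fluor-de-Lys kit was run with varied Fluor-de-Lys acetylated peptide-AMC substrate. Reactions contained vehicle or a fixed test compound concentration. Steady-state parameters came from Michaelis–Menten nonlinear regression.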

[5] = system: S. mansoni larvae (schistosomula); test: ATP-based luminescence viability assay on schistosomula; assay type: cell-based, Schistosoma mansoni; details: 72 h incubation, normalized to DMSO and gambogic acid 10 μM
Procedure, shortened: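 Schistosomula of a Puerto Rican strain were made by mechanical transformation of cercariae and purified on a Percoll gradient. They were exposed at 150 per well in phenol-red-free DMEM to test compound in DMSO for 72 h at 37 °C, 5% CO2. CellTiterGlo luminescence was read after 30 min. Three independent experiments were run. LD50 came from a variable-slope log(inhibitor) versus normalized response fit.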

hHDAC8 [6] = molecular target: T5, hHDAC8; test: hHDAC8 enzymatic activity inhibition; assay type: biochemical; details: for enhancement in potency toward hHDAC8: NF2883 with respect to NF2453, NF2889 with respect to NF2452
[7] = system: acetylation of lysine residues within histone proteins of S. mansoni adult worm pairs; test: Histone K-acetylation Western blot on adult worm pairs; assay type: cell-based, Schistosoma mansoni
Procedure, shortened: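 Ten adult worm pairs were treated 24 or 72 h with test compound at concentrations taken from viability curves. Positive controls were TSA 1 μM and a reference HDAC inhibitor 20 μM; DMSO was the negative control. Lysis buffer contained 5 mM sodium butyrate. Histone-enriched fractions were run on 15% SDS-PAGE and blotted with anti-acetyl-lysine (1:4000) and anti-α-tubulin (1:5000), with Ponceau calibration. Acetyl-lysine densitometry was normalized to tubulin, then to DMSO.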

Row | SMILES | type of inhibition of SmHDAC8 (SmHDAC8 WT) | fluorescence signal of WT SmHDAC8 with respect to control (WT SmHDAC8) | Ki (SmHDAC8 [2]) | fluorescence signal of SmHDAC8 W198A mutant with respect to control (SmHDAC8 W198A mutant) | reduction of adult worm pairs viability ([3]; 10 μM) | reduction of adult worm pairs viability ([3]; 20 μM) | type of inhibition of hHDAC8 (hHDAC8 [4]) | LD50 on schistosomula [5] | IC50 (hHDAC8 [6]) | enhancement in potency toward SmHDAC8 (SmHDAC8 [1]) | adult worm pairs viability ([3]; 50 μM) | enhancement in potency toward hHDAC8 (hHDAC8 [6]) | also measured
1 | O=C(NO)c1ccc(Cn2c3c(c4cc(Br)ccc42)SC(c2ccccc2)C3)s1 (stereo not drawn) [NF2886, 5-((7-Bromo-2-phenyl-2,3-dihydro-4H-thieno[3,2-b]indol-4-yl)methyl)-N-hydroxythiophene-2-carboxamide] | competitive inhibitor | quenched | 9700 ± 7200 nM | quenching | ineffective | ~50% | competitive | ~60 µM and 59.9 ± 4.9 µM | 3140 ± 570 nM | – | – | – | kcat (SmHDAC8 WT; SmHDAC8 with 5 μM NF2886): 0.017 ± 0.003 s⁻¹; increment of KM versus vehicle (SmHDAC8 WT; SmHDAC8 with 5 μM inhibitor): > 3 fold; increase of IC50 with 150 μM substrate versus 50 μM (SmHDAC8 [1]; SmHDAC8): ~2 fold; reduction of adult worm pairs viability ([3]; 50 μM): ~50%; kcat (hHDAC8 [4]; hHDAC8 with 5 μM NF2886): 0.012 ± 0.004 s⁻¹
2 | CN1CCC2(CC1)c1ccccc1N(Cc1ccc(C(=O)NO)s1)C2c1cccc(Cl)c1 (stereo not drawn) [NF2889, 5-((2-(3-Chlorophenyl)-1′-methylspiro[indoline-3,4′-piperidin]-1-yl)methyl)-N-hydroxythiophene-2-carboxamide] | mixed-type inhibition | quenched | 600 ± 200 nM | no quenching | 50% | almost complete death | competitive | 26.2 ± 1.6 µM | 1320 ± 70 nM | 6 fold | immediate loss of viability | 2 fold | kcat (SmHDAC8 WT; SmHDAC8 with 1 μM NF2889): 0.007 ± 0.003 s⁻¹; increase of lysine acetylation signal versus DMSO ([7]; 5 μM for 72 h): 11 fold; increase of lysine acetylation signal versus DMSO ([7]; 10 μM for 24 h): 6.5 fold; kcat (hHDAC8 [4]; hHDAC8 with 2 μM NF2889): 0.011 ± 0.005 s⁻¹
3 | CC(/C=C/C(=O)NO)=C\[C@@H](C)C(=O)c1ccc(N(C)C)cc1 [TSA, Trichostatin A, reference compound] | – | – | – | – | – | – | – | – | – | – | – | – | increase of K-acetylation to tubulin ratio versus control ([7]; 1 μM, positive control): About 10 fold
4 | CN1CCC2(CC1)c1ccccc1N(Cc1ccc(C(=O)NO)s1)C2c1ccc(Cl)cc1 (stereo not drawn) [NF2883, 5-((2-(4-chlorophenyl)-1′-methylspiro[indoline-3,4′-piperidin]-1-yl)methyl)-N-hydroxythiophene-2-carboxamide] | – | – | 130 ± 50 nM | – | 50% | almost complete death | – | 26.2 ± 1.1 µM | 160 ± 20 nM | about 20 fold | immediate loss of viability | about 20 fold | –
